{"source": "ChEMBL document CHEMBL1154775", "about": "“Discovery of dermorphin-based affinity labels with subnanomolar affinity for mu opioid receptors” (J Med Chem, 2009)", "key": {"[1]": {"biological_target": "Mu-type opioid receptor (Cavia porcellus) (UniProt P97266)", "sequence (P97266 whole entry)": "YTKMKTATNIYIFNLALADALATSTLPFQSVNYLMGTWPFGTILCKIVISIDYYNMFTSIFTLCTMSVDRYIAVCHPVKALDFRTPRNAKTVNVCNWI", "assay": "Ratio of compound IC50 to beta-FNA IC50 for mu opioid receptor in guinea pig brain membrane", "format": "cell membranes"}, "[2]": {"biological_target": "T1, Mu-type opioid receptor (Homo sapiens, UniProt P35372)", "T1 sequence (P35372 whole entry)": "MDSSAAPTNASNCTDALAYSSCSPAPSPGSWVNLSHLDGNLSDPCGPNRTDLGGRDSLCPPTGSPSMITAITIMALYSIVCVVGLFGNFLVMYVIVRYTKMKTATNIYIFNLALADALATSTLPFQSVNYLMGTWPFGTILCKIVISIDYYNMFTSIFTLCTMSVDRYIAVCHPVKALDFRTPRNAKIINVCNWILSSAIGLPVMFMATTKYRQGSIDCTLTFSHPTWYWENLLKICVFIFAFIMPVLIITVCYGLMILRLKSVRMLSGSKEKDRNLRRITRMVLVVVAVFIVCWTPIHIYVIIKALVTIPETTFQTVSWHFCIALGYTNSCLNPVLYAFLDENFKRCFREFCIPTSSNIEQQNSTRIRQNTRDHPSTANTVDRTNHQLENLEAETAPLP", "assay": "Displacement of [3H]DAMGO from mu opioid receptor expressed in CHO cells after 90 mins by scintillation counting", "format": "cell-based", "summary_of_the_method": "(§1)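 Competitive radioligand binding on CHO cells stably expressing MOR or DOR. Radioligand was [3H]DAMGO for MOR and [3H]DPDPE for DOR. IC50 values were measured under standard conditions.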"}, "[3]": {"biological_target": "Delta-type opioid receptor (Homo sapiens, UniProt P41143)", "sequence (P41143 whole entry)": "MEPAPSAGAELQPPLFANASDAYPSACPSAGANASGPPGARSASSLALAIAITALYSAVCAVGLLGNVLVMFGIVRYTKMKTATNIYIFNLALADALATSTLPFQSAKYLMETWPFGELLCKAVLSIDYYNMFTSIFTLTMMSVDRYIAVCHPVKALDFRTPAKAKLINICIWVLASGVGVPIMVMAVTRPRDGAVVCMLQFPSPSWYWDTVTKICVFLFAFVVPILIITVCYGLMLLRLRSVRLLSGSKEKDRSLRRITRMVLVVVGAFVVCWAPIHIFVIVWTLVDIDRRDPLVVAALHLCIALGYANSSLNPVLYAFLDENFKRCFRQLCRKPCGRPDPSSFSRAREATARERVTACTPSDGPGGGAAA", "assay": "Displacement of [3H]DPDPE from delta opioid receptor expressed in CHO cells after 90 mins by scintillation counting", "format": "cell-based", "summary_of_the_method": "as §1"}, "[4]": {"biological_target": "T1, Mu-type opioid receptor", "assay": "Displacement of [3H]DAMGO from mu opioid receptor expressed in CHO cells after 90 mins by scintillation counting relative to dermorphin", "format": "cell-based"}, "[5]": {"assay": "Selectivity ratio of IC50 for delta opioid receptor to IC50 for mu opioid receptor", "summary_of_the_method": "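MOR selectivity was calculated as the ratio of DOR IC50 to MOR IC50. Both IC50s came from CHO-cell binding, with [3H]DPDPE as the DOR radioligand and [3H]DAMGO as the MOR radioligand. Ratios depend on the radioligand concentration used.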"}, "[6]": {"assay": "Ratio of dermorphin selectivity for mu opioid receptor over delta opioid receptor to compound selectivity for mu opioid receptor over delta opioid receptor"}, "[7]": {"biological_target": "T1, Mu-type opioid receptor", "assay": "Inhibition of [3H]DAMGO binding to mu opioid receptor expressed in CHO cells at 7 nM after 90 mins by WRIB assay", "format": "cell-based", "summary_of_the_method": "(§2)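 Wash-resistant inhibition of binding in MOR-expressing CHO cell membranes. Membranes were incubated with peptide, either near its IC50 or at higher concentrations, then washed extensively to remove noncovalently bound ligand. Remaining [3H]DAMGO binding was then measured and expressed as % inhibition against untreated control. Acetylated reversible analogues were run alongside to verify that the wash was complete.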"}, "[8]": {"biological_target": "T1, Mu-type opioid receptor", "conditions": "CHO; 0.43 nM"}, "[9]": {"biological_target": "T1, Mu-type opioid receptor", "assay": "Ratio of dermorphin IC50 to compound IC50 for mu opioid receptor expressed in CHO cells", "format": "cell-based"}, "[10]": {"biological_target": "T1, Mu-type opioid receptor", "assay": "Inhibition of [3H]DAMGO binding to mu opioid receptor expressed in CHO cells after 90 mins by WRIB assay", "format": "cell-based", "summary_of_the_method": "as §2"}, "[11]": {"biological_target": "T1, Mu-type opioid receptor", "assay": "Inhibition of [3H]DAMGO binding to mu opioid receptor expressed in CHO cells at 0.4 nM after 90 mins by WRIB assay", "format": "cell-based", "summary_of_the_method": "as §2"}, "[12]": {"biological_target": "Mu-type opioid receptor (Cavia porcellus, UniProt P97266)", "sequence (P97266 whole entry)": "as the sequence (P97266 whole entry) above", "assay": "Displacement of beta-[3H]FNA from mu opioid receptor in guinea pig brain membrane", "format": "cell membranes"}, "[13]": {"biological_target": "Mu-type opioid receptor (Rattus norvegicus) (UniProt P33535)", "sequence (P33535 whole entry)": "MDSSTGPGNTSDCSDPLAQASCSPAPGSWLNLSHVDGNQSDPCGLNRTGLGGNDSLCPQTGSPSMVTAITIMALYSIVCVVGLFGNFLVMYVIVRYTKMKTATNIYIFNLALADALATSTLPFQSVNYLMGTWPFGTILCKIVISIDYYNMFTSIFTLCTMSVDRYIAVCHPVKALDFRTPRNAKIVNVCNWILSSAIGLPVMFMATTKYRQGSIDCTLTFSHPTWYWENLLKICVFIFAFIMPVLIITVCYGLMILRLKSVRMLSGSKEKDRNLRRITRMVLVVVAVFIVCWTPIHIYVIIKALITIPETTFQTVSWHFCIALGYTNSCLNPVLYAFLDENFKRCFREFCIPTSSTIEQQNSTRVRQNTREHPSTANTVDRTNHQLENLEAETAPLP", "assay": "(§3) Inhibition of [3H]DAMGO binding to mu opioid receptor in rat brain membrane", "format": "cell membranes"}, "[14]": {"biological_target": "Mu-type opioid receptor (Rattus norvegicus, UniProt P33535)", "sequence (P33535 whole entry)": "as above", "assay": "as §3", "format": "cell membranes"}, "[15]": {"biological_target": "Mu-type opioid receptor (Rattus norvegicus) (UniProt P33535)", "assay": "Inhibition of [3H]naloxone binding to mu opioid receptor in rat brain membrane", "format": "cell membranes"}, "[16]": {"biological_target": "T1, Mu-type opioid receptor", "conditions": "CHO; 0.11 nM"}}, "note": "pIC50: −log10 of the molar value. Calls of active or inactive are those of the source. The rule behind the calls is not given here. Numbered stars: 1 amine (or outer) side, 2 acyl side, 3 side chain; on linkers, the order of the positions; unused ones are H or OH. Square brackets hold non-standard residues; d marks the D form. Peptide text beside a SMILES is read from it. X6 = O=C(CBr)N(CCCC[C@@H](N[*:1])C(=O)[*:2])C(=O)CBr; X1 = O=C(CBr)N(CCC[C@@H](N[*:1])C(=O)[*:2])C(=O)CBr; X7 = CC(=O)N(CCCC[C@@H](N[*:1])C(=O)[*:2])C(C)=O; X8 = CC(=O)N(CCC[C@@H](N[*:1])C(=O)[*:2])C(C)=O; X5 = O=C([C@@H](CCCCN(N=C=S)N=C=S)N[*:1])[*:2]; X4 = O=C([C@@H](CCCN(N=C=S)N=C=S)N[*:1])[*:2]", "data": [{"smiles": "N[C@@H](Cc1ccc(O)cc1)C(=O)N[C@H](CCCCN(C(=O)CBr)C(=O)CBr)C(=O)N[C@@H](Cc1ccccc1)C(=O)NCC(=O)N[C@@H](Cc1ccc(O)cc1)C(=O)N1CCC[C@H]1C(=O)N[C@@H](CO)C(=O)O", "note": "(H-Y[X6]FGYPS-OH)", "values": [{"measurement": "Ratio IC50", "setting": "[1]", "value": 3}, {"measurement": "pIC50", "setting": "[2]", "value": 8.28}, {"measurement": "pIC50", "setting": "[3]", "value": 6.42}, {"measurement": "Activity", "setting": "[4]", "value": 0.14}, {"measurement": "Ratio IC50", "setting": "[5]", "value": 73}, {"measurement": "Ratio", "setting": "[6]", "value": 4}, {"measurement": "inhibition", "setting": "[7]", "value": 32, "unit": "%"}]}, {"smiles": "N[C@@H](Cc1ccc(O)cc1)C(=O)N[C@H](CCCN(N=C=S)N=C=S)C(=O)N[C@@H](Cc1ccccc1)C(=O)NCC(=O)N[C@@H](Cc1ccc(O)cc1)C(=O)N1CCC[C@H]1C(=O)N[C@@H](CO)C(=O)O", "note": "(H-Y[X4]FGYPS-OH)", "values": [{"measurement": "Ratio IC50", "setting": "[1]", "value": 3}, {"measurement": "pIC50", "setting": "[2]", "value": 9.09}, {"measurement": "pIC50", "setting": "[3]", "value": 7.62}, {"measurement": "Activity", "setting": "[4]", "value": 0.89}, {"measurement": "Ratio IC50", "setting": "[5]", "value": 29}, {"measurement": "Ratio", "setting": "[6]", "value": 9}, {"measurement": "inhibition", "setting": "[8]", "value": 40, "unit": "%"}]}, {"smiles": "N[C@@H](Cc1ccc(O)cc1)C(=O)N[C@H](CCCCN(N=C=S)N=C=S)C(=O)N[C@@H](Cc1ccccc1)C(=O)NCC(=O)N[C@@H](Cc1ccc(O)cc1)C(=O)N1CCC[C@H]1C(=O)N[C@@H](CO)C(=O)O", "note": "(H-Y[X5]FGYPS-OH)", "values": [{"measurement": "pIC50", "setting": "[2]", "value": 9.42}, {"measurement": "pIC50", "setting": "[3]", "value": 7.01}, {"measurement": "Activity", "setting": "[4]", "value": 1.89}, {"measurement": "Ratio IC50", "setting": "[5]", "value": 255}, {"measurement": "Ratio IC50", "setting": "[9]", "value": 2}, {"measurement": "inhibition", "setting": "[10]", "value": "Dose-dependent effect"}, {"measurement": "inhibition", "setting": "[11]", "value": 31, "unit": "%"}]}, {"smiles": "CC(=O)N(CCC[C@@H](NC(=O)[C@@H](N)Cc1ccc(O)cc1)C(=O)N[C@@H](Cc1ccccc1)C(=O)NCC(=O)N[C@@H](Cc1ccc(O)cc1)C(=O)N1CCC[C@H]1C(=O)N[C@@H](CO)C(=O)O)C(C)=O", "note": "(H-Y[X8]FGYPS-OH)", "values": [{"measurement": "pIC50", "setting": "[2]", "value": 8.37}, {"measurement": "pIC50", "setting": "[3]", "value": 6.57}, {"measurement": "Activity", "setting": "[4]", "value": 0.17}, {"measurement": "Ratio IC50", "setting": "[5]", "value": 64}]}, {"smiles": "COC(=O)/C=C/C(=O)N[C@@H]1CC[C@@]2(O)[C@H]3Cc4ccc(O)c5c4[C@@]2(CCN3CC2CC2)[C@H]1O5", "values": [{"measurement": "pIC50", "setting": "[12]", "value": 8.66}]}, {"smiles": "CC(C)C[C@@H](CSSc1ncccc1[N+](=O)[O-])NC(=O)[C@H](Cc1ccccc1)NC(=O)CNC(=O)C(C)NC(=O)[C@@H](N)Cc1ccc(O)cc1", "note": "(stereo in doubt)", "values": [{"measurement": "inhibition", "setting": "[13]", "value": "Dose-dependent effect"}, {"measurement": "pIC50", "setting": "[14]", "value": 7.72}]}, {"smiles": "C[C@@H](NC(=O)[C@@H](N)Cc1ccc(O)cc1)C(=O)NCC(=O)N(C)c1ccccc1", "values": [{"measurement": "inhibition", "setting": "[15]", "value": "Dose-dependent effect"}]}, {"smiles": "CC(=O)N(CCCC[C@@H](NC(=O)[C@@H](N)Cc1ccc(O)cc1)C(=O)N[C@@H](Cc1ccccc1)C(=O)NCC(=O)N[C@@H](Cc1ccc(O)cc1)C(=O)N1CCC[C@H]1C(=O)N[C@@H](CO)C(=O)O)C(C)=O", "note": "(H-Y[X7]FGYPS-OH)", "values": [{"measurement": "pIC50", "setting": "[2]", "value": 7.53}, {"measurement": "pIC50", "setting": "[3]", "value": 6.36}, {"measurement": "Activity", "setting": "[4]", "value": 0.02}, {"measurement": "Ratio IC50", "setting": "[5]", "value": 15}]}, {"smiles": "N[C@@H](Cc1ccc(O)cc1)C(=O)N[C@H](CCCN(C(=O)CBr)C(=O)CBr)C(=O)N[C@@H](Cc1ccccc1)C(=O)NCC(=O)N[C@@H](Cc1ccc(O)cc1)C(=O)N1CCC[C@H]1C(=O)N[C@@H](CO)C(=O)O", "note": "(H-Y[X1]FGYPS-OH)", "values": [{"measurement": "Ratio IC50", "setting": "[1]", "value": 3}, {"measurement": "pIC50", "setting": "[2]", "value": 9.96}, {"measurement": "pIC50", "setting": "[3]", "value": 6.47}, {"measurement": "Activity", "setting": "[4]", "value": 6.54}, {"measurement": "Ratio IC50", "setting": "[5]", "value": 3110}, {"measurement": "Ratio IC50", "setting": "[9]", "value": 7}, {"measurement": "inhibition", "setting": "[10]", "value": "Dose-dependent effect"}, {"measurement": "inhibition", "setting": "[16]", "value": "inactive"}]}]}
